The values below come from ChEMBL document CHEMBL1142011, “Discovery of an exceptionally potent and selective class of fatty acid amide hydrolase inhibitors enlisting proteome-wide selectivity screening: concurrent optimization of enzyme inhibitor potency and selectivity” (Bioorg Med Chem Lett, 2005).

The target in assay [1] is T1, Fatty-acid amide hydrolase 1 (Mus musculus, UniProt O08914).
T1 sequence (O08914 whole entry): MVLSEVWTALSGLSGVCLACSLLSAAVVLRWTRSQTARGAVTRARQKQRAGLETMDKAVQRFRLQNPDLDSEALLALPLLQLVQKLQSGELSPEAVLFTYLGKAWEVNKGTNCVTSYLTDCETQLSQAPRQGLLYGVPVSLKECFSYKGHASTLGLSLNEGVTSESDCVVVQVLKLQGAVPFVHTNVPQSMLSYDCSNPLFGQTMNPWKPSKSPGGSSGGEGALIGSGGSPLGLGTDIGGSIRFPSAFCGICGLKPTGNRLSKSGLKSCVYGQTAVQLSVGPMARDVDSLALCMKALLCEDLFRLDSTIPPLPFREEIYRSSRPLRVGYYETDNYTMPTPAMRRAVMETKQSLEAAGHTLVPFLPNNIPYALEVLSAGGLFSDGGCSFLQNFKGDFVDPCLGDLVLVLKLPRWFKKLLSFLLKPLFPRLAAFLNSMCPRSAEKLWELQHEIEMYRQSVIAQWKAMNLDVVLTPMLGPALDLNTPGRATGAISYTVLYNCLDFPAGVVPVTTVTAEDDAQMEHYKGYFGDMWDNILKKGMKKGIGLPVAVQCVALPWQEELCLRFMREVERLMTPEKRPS
Put plainly: Inhibitor affinity towards enzymes of class serine hydrolase was determined using biotin or fluorescent as radioligand (FP-biotin or FP-Rh).

The target in a further assay is T2, Liver carboxylesterase 1 (Homo sapiens, UniProt P23141).
T2 sequence (P23141 whole entry): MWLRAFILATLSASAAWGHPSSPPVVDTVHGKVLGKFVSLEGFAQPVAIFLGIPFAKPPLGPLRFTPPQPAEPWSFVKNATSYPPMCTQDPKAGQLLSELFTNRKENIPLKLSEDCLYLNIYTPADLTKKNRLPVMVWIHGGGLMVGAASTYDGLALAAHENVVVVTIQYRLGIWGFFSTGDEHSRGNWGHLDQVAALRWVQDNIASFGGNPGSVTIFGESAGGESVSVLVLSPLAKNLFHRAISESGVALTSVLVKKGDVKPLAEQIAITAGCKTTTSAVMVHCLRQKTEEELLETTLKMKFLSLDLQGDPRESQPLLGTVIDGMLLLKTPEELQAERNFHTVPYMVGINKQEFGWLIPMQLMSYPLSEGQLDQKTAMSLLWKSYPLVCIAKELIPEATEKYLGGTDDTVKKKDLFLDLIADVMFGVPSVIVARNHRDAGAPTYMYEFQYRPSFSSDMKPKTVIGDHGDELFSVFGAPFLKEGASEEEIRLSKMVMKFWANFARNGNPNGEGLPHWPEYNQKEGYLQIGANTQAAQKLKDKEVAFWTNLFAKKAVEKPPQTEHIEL
Put plainly: Inhibitory concentration of triacylgylcerol hydrolase using FP-Rh radioligand. An outline of the steps:
(§1)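 Competitive activity-based profiling of native membrane proteomes (brain, heart) with no purified enzyme or substrate. Proteome was incubated with rhodamine-tagged fluorophosphonate (FP-Rh) across systematically varied inhibitor concentrations under kinetically controlled conditions. Labeled serine hydrolases were resolved by SDS-PAGE and fluorescence-detected. Loss of band labeling gave IC50 for each enzyme.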

Assay [2] can be described thus: Concentration of 50% inhibition of KIAA1363 was determined using FP-Rh as radioligand. An outline of the steps:
as §1

The target in assay [3] is T3, Fatty-acid amide hydrolase 1 (Homo sapiens, UniProt O00519).
T3 sequence (O00519 whole entry): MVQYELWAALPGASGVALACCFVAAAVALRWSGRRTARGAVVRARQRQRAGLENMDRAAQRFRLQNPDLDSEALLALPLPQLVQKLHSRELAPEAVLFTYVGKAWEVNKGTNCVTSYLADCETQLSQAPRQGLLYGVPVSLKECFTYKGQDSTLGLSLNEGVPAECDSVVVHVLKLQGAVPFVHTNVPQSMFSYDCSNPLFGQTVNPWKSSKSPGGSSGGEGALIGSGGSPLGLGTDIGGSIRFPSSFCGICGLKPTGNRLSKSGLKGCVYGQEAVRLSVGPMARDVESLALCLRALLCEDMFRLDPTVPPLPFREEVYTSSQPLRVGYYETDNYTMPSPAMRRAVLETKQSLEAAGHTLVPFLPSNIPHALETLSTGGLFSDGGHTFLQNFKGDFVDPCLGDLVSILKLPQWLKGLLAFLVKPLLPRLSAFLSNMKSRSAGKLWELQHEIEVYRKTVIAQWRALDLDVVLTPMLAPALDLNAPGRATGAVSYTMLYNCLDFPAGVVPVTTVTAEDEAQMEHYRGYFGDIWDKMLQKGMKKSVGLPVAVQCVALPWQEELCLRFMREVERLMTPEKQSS
Briefly: Inhibitory concentration of fatty acid amide hydrolase using FP-Rh radioligand. The method in brief:
as §1

Structures are written as SMILES. Several values for one entry are separate records, joined by “and”; a condition that tells them apart may be missing. Identical values can stand only once.

The Ki is the dissociation constant of the complex between target and ligand, obtained from inhibition or displacement. Higher therefore signals weaker binding. Usually IC50 stands for the concentration needed to halve the response being measured. High values mean a need for much substance, low ones inhibition by little substance. `CCCCCCCC/C=C\CCCCCCCC(=O)c1ncco1` showed a Ki in assay [1] of 100 nM. For the same compound, the IC50 is 9000 nM on Liver carboxylesterase 1, greater than 100000 nM in assay [2] and 2000 nM in assay [3].

Compound `CCCCCCCC/C=C/CCCCCCCC(=O)C(F)(F)F` displayed a Ki in assay [1] of 80 nM. For the same compound, the IC50 at Liver carboxylesterase 1 was 5000 nM; in assay [2], 1000 nM; in assay [3], 5000 nM.

With `O=C(CCCCCc1ccccc1)c1ncc(-c2ccccn2)o1`, the Ki in assay [1] came out at 11 nM. The 50% inhibitory concentration (IC50) at Liver carboxylesterase 1 was 200 nM; in assay [2] it was greater than 100000 nM; in assay [3], 100 nM.

Take `CCCCCCCC/C=C\CCCCCCCC(=O)c1nc2ccccc2o1`: the inhibitory constant (Ki) in assay [1] amounted to 370 nM. Further, the IC50 on Liver carboxylesterase 1 was 10000 nM; in assay [2], greater than 100000 nM; in assay [3] it was 10000 nM.

Regarding `CCCCCCCCCC(=O)C(F)(F)F`, the affinity in assay [1] corresponds to a Ki of 130 nM. For the same compound, the IC50 on Liver carboxylesterase 1 turned out to be 10 nM; in assay [2], 400 nM; in assay [3], 10000 nM.

The compound `O=C(CCCCCCc1ccccc1)c1ncc(-c2ccccn2)o1` displayed an IC50 in assay [2] greater than 100000 nM.

Take `O=C(CCCCCCCCc1ccccc1)c1ncc(-c2ccccn2)o1`: in assay [1], the affinity, expressed as Ki, was 7.8 nM. The IC50 on Liver carboxylesterase 1 is 6000 nM; in assay [2], greater than 100000 nM; in assay [3], 30 nM.

Regarding `CCCCCCCC(=O)C(F)(F)F`, in assay [1], the Ki was 1200 nM. For the same compound, the IC50 worked out at 2 nM at Liver carboxylesterase 1, 1500 nM in assay [2] and 30000 nM in assay [3].

`CCCCCCCC/C=C\CCCCCCCC(=O)c1nc2ncccc2o1` registered a Ki in assay [1] of 2.3 nM. The 50% inhibitory concentration (IC50) on Liver carboxylesterase 1 was found to be 1000 nM; in assay [2] it was 60000 nM; in assay [3] it was 40 nM.

Consider `O=C(CCCCCc1ccccc1)C(F)(F)F`, for which, in assay [1], the Ki was 170 nM. Further, the results for the IC50 (at Liver carboxylesterase 1; in assay [2]; in assay [3]) were 0.5 nM, 800 nM and 5000 nM, respectively.

For `O=C(CCCCCc1ccccc1)c1nc2ncccc2o1`, the Ki in assay [1] was found to be 0.2 nM. Moreover, the figures for the IC50 (at Liver carboxylesterase 1; in assay [2]; in assay [3]) were 1 nM, 10000 nM and 1 nM, respectively.

For the compound `O=C(CCCCCCCc1ccccc1)C(F)(F)F`, in assay [1], the Ki turned out to be 25 nM. Also, the IC50 at Liver carboxylesterase 1 was 5 nM; in assay [2], 200 nM; in assay [3], 2000 nM.

In turn, `O=C(CCCCCCCCc1ccccc1)c1nc2ncccc2o1` showed a Ki in assay [1] of 0.52 nM. For the same compound, the IC50 amounted to 5 nM on Liver carboxylesterase 1, 10000 nM in assay [2] and 0.1 nM in assay [3].

`CCCCCCCC/C=C\CCCCCCCC(=O)c1ncc(-c2ccccn2)o1` returned a Ki in assay [1] of 18 nM. Moreover, the results for the IC50 (at Liver carboxylesterase 1; in assay [2]; in assay [3]) were 50000 nM, greater than 100000 nM and 200 nM, respectively.

The compound `O=C(CCCCCCc1ccccc1)c1nnc(-c2cccnc2)o1` registered a Ki in assay [1] of 1 nM. Also, the figures for the IC50 (on Liver carboxylesterase 1; in assay [2]; in assay [3]) were 100 nM, greater than 100000 nM and 20 nM, respectively.

Compound `CCCCCCCC/C=C\CCCCCCCC(=O)c1nnco1` returned a Ki in assay [1] of 90 nM. In other words, the double-digit nanomolar range.

The compound `CCCCCCCCCCCCCCCCCC(=O)C(F)(F)F` gave a Ki in assay [1] of 240 nM. Further, the values for the IC50 (on Liver carboxylesterase 1; in assay [2]; in assay [3]) were 4600 nM, 6600 nM and 6400 nM, respectively.

On to `O=C(CCCCCCc1ccccc1)c1nnc(-c2ccncc2)o1`, for which the Ki in assay [1] was determined as 1 nM. For the same compound, the IC50 was 30 nM on Liver carboxylesterase 1, greater than 100000 nM in assay [2] and 20 nM in assay [3].

In assay [1], `O=C(CCCCCCCc1ccccc1)c1nc2ncccc2o1` displayed an inhibition constant (Ki) of 0.39 nM. Also, the IC50 on Liver carboxylesterase 1 came out at 5 nM; in assay [2] it was 20000 nM; in assay [3] it was 0.3 nM.

`O=C(CCCCCCCc1ccccc1)c1ncc(-c2ccccn2)o1` yielded an inhibition constant Ki in assay [1] of 7.5 nM. Also, the IC50 at Liver carboxylesterase 1 is 1000 nM; in assay [2], greater than 100000 nM; in assay [3], 8 nM.

Turning to `CCCCCCCCCCCC(=O)C(F)(F)F`, the Ki in assay [1] is 140 nM. Moreover, the IC50 on Liver carboxylesterase 1 is 70 nM; in assay [2] it was 500 nM; in assay [3] it was 10000 nM.

In assay [1], `O=C(CCCCCCc1ccccc1)c1nnc(-c2ccco2)o1` registered a Ki of 0.56 nM.

Regarding `O=C(CCCCCCCCc1ccccc1)c1nnc(-c2ccccn2)o1`, in assay [1], the Ki was 0.85 nM and 0.83 nM. Moreover, the IC50 is 500 nM at Liver carboxylesterase 1, 3000 nM in assay [2] and 0.8 nM in assay [3].

For the compound `O=C(CCCCCc1ccccc1)c1nnc(-c2ccccn2)o1`, the IC50 worked out at 30 nM on Liver carboxylesterase 1, 50000 nM in assay [2] and 4 nM in assay [3].

In assay [1], `O=C(CCCCCCc1ccccc1)c1nc2ncccc2o1` gave a Ki of 0.28 nM. In addition, the results for the IC50 (at Liver carboxylesterase 1; in assay [2]; in assay [3]) were 3 nM, 20000 nM and 0.3 nM, respectively.

In turn, `CCCCCCCC/C=C\CCCCCCCC(=O)c1nnc(-c2ccccc2)o1` gave a Ki in assay [1] of 16 nM. Further, the IC50 on Liver carboxylesterase 1 was 20000 nM; in assay [2], greater than 100000 nM; in assay [3], 200 nM.

`O=C(CCCCCc1ccccc1)c1nnc(-c2cccnc2)o1`: the Ki in assay [1] was 0.85 nM.

`CCCCCCCC/C=C\CCCCCCCC(=O)c1ncc(-c2ccccc2)o1`: in assay [1], the Ki was determined as 320 nM. Besides, the IC50 on Liver carboxylesterase 1 was 50000 nM; in assay [2], greater than 100000 nM; in assay [3] it was 5000 nM.

As to `O=C(CCCCCCc1ccccc1)c1nnc(-c2ccccc2)o1`, in assay [1], the Ki worked out at 2 nM.

`O=C(CCCCCc1ccccc1)c1nc2ccccc2o1` displayed a Ki in assay [1] of 220 nM. Besides, the IC50 at Liver carboxylesterase 1 is 20 nM; in assay [2], greater than 100000 nM; in assay [3] it was 10000 nM.

As for `CCCCCCCC/C=C\CCCCCCCC(=O)c1nnc(-c2ccccn2)o1`, the Ki in assay [1] was determined as 3 nM. Further, the IC50 on Liver carboxylesterase 1 is 20000 nM; in assay [2], greater than 100000 nM; in assay [3], 4 nM.

On to `O=C(CCCCCCc1ccccc1)c1nnc(-c2ccccn2)o1`, for which the figures for the IC50 (on Liver carboxylesterase 1; in assay [2]; in assay [3]) were 140 nM, 90000 nM and 1 nM, respectively.

As for `O=C(CCCCCCc1ccccc1)C(F)(F)F`, in assay [1], the inhibition constant Ki worked out at 100 nM. Besides, the IC50 at Liver carboxylesterase 1 is 1 nM; in assay [2], 200 nM; in assay [3] it was 5000 nM.

As to `O=C(CCCCCCCc1ccccc1)c1nnc(-c2ccco2)o1`, the affinity in assay [1] corresponds to a Ki of 0.29 nM. This counts as sub-nanomolar.

Consider `O=C(CCCCCCCc1ccccc1)c1nnc(-c2ccccn2)o1`, for which the IC50 at Liver carboxylesterase 1 was found to be 200 nM; in assay [2], 60000 nM; in assay [3], 0.6 nM.
